# From ChEMBL document CHEMBL4376814, “Novel cyclin-dependent kinase 9 (CDK9) inhibitor with suppression of cancer stemness activity against non-small-cell lung cancer” (Eur J Med Chem, 2019)
# Activity calls are given as the source filed them. No cut-off for these calls is given here.
# How the values were obtained:
# [1] = target: Serine/threonine-protein kinase 26 (Homo sapiens) (UniProt Q9P289); assay: Inhibition of recombinant human MST4 (4 to 304 residues) at 1 uM using RLGRDKYKTLRQIRQ as substrate measured after 40 mins in presence of [gamma33P]ATP by scintillation counting method relative to control
# [2] = system: Casein kinase I isoform gamma-3 (Homo sapiens), Q9Y6M4 [UNDEFINED MUTATION]; assay: Inhibition of recombinant human CK1gamma3 K91E/R174G/E302D mutant (1 to 330 residues) at 1 uM using KRRRALS(p)VASLPGL as substrate measured after 40 mins in presence of [gamma33P]ATP by scintillation counting method relative to control
# Outline: (§1)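 Single-point inhibition at 1 µM was measured in the Eurofins KinaseProfiler panel. Values are the mean of two independent experiments.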
# [3] = target: Serine/threonine-protein kinase DCLK2 (Homo sapiens) (UniProt Q8N568); assay: Inhibition of recombinant human DCAMKL2 (376 to end residues) at 1 uM using KKLNRTLSFAEPG as substrate measured after 40 mins in presence of [gamma33P]ATP by scintillation counting method relative to control; outline: as §1
# [4] = target: Serine/threonine-protein kinase 3 (Homo sapiens) (UniProt Q13188); assay: Inhibition of recombinant human MST2 (2 to end residues) at 1 uM using myelin basic protein as substrate measured after 40 mins in presence of [gamma33P]ATP by scintillation counting method relative to control
# [5] = target: Serine/threonine-protein kinase 32C (Homo sapiens) (UniProt Q86UX6); assay: Inhibition of recombinant full-length human STK32C at 1 uM using casein as substrate measured after 120 mins in presence of [gamma33P]ATP by scintillation counting method relative to control
# [6] = target: Inhibitor of nuclear factor kappa-B kinase subunit epsilon (Homo sapiens) (UniProt Q14164); assay: Inhibition of recombinant full-length human IKKepsilon at 1 uM using casein as substrate measured after 40 mins in presence of [gamma33P]ATP by scintillation counting method relative to control
# [7] = system: A549; assay: Induction of apoptosis in human A549 cells assessed as increase in Bim protein expression at 0.25 to 1 uM after 24 hrs by Western blot analysis; type: functional, cell-based
# Outline: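 A549 or H1299 cells exposed to the indicated concentrations for 24 h. Protein extracts then immunoblotted for apoptosis-pathway proteins (Bcl2, Bim, cleaved caspase 3).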
# [8] = target: Dual specificity tyrosine-phosphorylation-regulated kinase 2 (Homo sapiens) (UniProt Q92630); assay: Inhibition of recombinant full-length human DYRK2 at 1 uM using casein as substrate measured after 40 mins in presence of [gamma33P]ATP by scintillation counting method relative to control
# [9] = target: Serine/threonine-protein kinase 33 (Homo sapiens) (UniProt Q9BYT3); assay: Inhibition of recombinant full-length human STK33 at 1 uM using myelin basic protein as substrate measured after 40 mins in presence of [gamma33P]ATP by scintillation counting method relative to control
# [10] = target: Ribosomal protein S6 kinase alpha-2 (Homo sapiens) (UniProt Q15349); assay: Inhibition of human Rsk2 (2 to end residues) at 1 uM using KKKNRTLSVA as substrate measured after 40 mins in presence of [gamma33P]ATP by scintillation counting method relative to control
# Outline: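 Percent inhibition of kinase activity at a single compound concentration, measured by the outsourced Eurofins KinaseProfiler panel. Values are the mean of two independent experiments.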
# [11] = system: MDA-MB-231; assay: Antiproliferative activity against human MDA-MB-231 cells assessed as inhibition of cell viability after 72 hrs by CCK-8 assay; type: functional, cell-based; conditions: MDA-MB-231, 72 h
# Outline: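 Cells kept at 37 °C, 5% CO2 in DMEM or RPMI-1640 with 10% FBS and 1% penicillin/streptomycin, then seeded at 3000 cells/well (adherent) or 10,000 cells/well (suspension). Exposed to a range of concentrations for 72 h. CCK-8 added for 1-4 h before reading A450. […] Three independent experiments.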
# [12] = target: Serine/threonine-protein kinase haspin (Homo sapiens) (UniProt Q8TF76); assay: Inhibition of recombinant human haspin (471 to end residues) at 1 uM using RARTLSFAEPG as substrate measured after 40 mins in presence of [gamma33P]ATP by scintillation counting method relative to control; outline: as §1
# [13] = target: Interferon-induced, double-stranded RNA-activated protein kinase (Homo sapiens) (UniProt P19525); assay: Inhibition of recombinant human PKR (252 to end residues) at 1 uM using RSRSRSRSRSRSRSR as substrate measured after 40 mins in presence of [gamma33P]ATP by scintillation counting method relative to control; outline: as §1
# [14] = target: Mitogen-activated protein kinase kinase kinase kinase 2 (Homo sapiens) (UniProt Q12851); assay: Inhibition of recombinant human GCK (1 to 473 residues) at 1 uM using myelin basic protein as substrate measured after 40 mins in presence of [gamma33P]ATP by scintillation counting method relative to control
# [15] = target: Macrophage colony-stimulating factor 1 receptor (Homo sapiens) (UniProt P07333); assay: Inhibition of recombinant human Fms (538 to end residues) at 1 uM using KKKSPGEYVNIEFG as substrate measured after 40 mins in presence of [gamma33P]ATP by scintillation counting method relative to control
# [16] = target: Rho-associated protein kinase 2 (Homo sapiens) (UniProt O75116); assay: Inhibition of human ROCK2 (11 to 552 residues) at 1 uM using KEAKEKRQEQIAKRRRLSSLRASTSKSGGSQK as substrate measured after 40 mins in presence of [gamma33P]ATP by scintillation counting method relative to control
# Outline: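 Percent inhibition at 1 µM was measured by the contract KinaseProfiler service (Eurofins) on the human kinase. Values are the mean of two independent experiments.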
# [17] = target: Ribosomal protein S6 kinase alpha-3 (Homo sapiens) (UniProt P51812); assay: Inhibition of recombinant full-length human Rsk3 at 1 uM using KKKNRTLSVA as substrate measured after 40 mins in presence of [gamma33P]ATP by scintillation counting method relative to control; outline: as §1
# [18] = target: ALK tyrosine kinase receptor (Homo sapiens) (UniProt Q9UM73); assay: Inhibition of recombinant human ALK (1058 to end residues) at 1 uM using KKKSPGEYVNIEF as substrate measured after 40 mins in presence of [gamma33P]ATP by scintillation counting method relative to control
# [19] = target: Rho-associated protein kinase 1 (Homo sapiens) (UniProt Q13464); assay: Inhibition of recombinant human ROCK1 (17 to 535 residues) at 1 uM using KEAKEKRQEQIAKR as substrate incubated for 40 mins in presence of [gamma-33P]ATP by radiometric assay relative to control; outline: as §1
# [20] = system: NCI-H1299; assay: Inhibition of tumorsphere formation in human H1299 cells assessed as reduction in side population ratio at 0.25 to 1 uM by PI/Hoechst 33342 staining based flow cytometry; type: functional, cell-based
# [21] = target: CDK4/Cyclin D3 (Homo sapiens, UniProt P11802); assay: Inhibition of recombinant full-length human CDK4/cyclinD3 using Rb fragment as substrate measured after 40 mins in presence of [gamma33P]ATP by scintillation counting method; type: protein-complex assay
# CDK4/Cyclin D3, sequence (P11802 whole entry, the tested form may be a part): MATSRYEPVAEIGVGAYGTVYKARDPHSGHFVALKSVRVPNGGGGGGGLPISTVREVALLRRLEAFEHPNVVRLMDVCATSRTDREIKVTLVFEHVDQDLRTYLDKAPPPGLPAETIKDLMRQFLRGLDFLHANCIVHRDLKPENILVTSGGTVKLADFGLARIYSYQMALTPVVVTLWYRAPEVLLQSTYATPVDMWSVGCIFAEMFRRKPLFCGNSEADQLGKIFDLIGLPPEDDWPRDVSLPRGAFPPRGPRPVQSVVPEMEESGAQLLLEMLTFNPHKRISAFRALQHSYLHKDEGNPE
# CDK4/Cyclin D3, sequence (P30281 whole entry, further chain, the tested form may be a part): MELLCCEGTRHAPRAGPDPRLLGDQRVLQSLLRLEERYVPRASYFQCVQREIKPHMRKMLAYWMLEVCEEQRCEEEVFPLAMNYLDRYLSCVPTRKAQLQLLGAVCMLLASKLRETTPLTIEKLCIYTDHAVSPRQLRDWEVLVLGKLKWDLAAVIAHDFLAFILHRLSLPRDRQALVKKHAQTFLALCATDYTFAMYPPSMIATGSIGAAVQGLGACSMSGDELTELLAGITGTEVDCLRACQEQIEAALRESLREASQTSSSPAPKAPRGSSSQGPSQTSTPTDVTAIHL
# Serine/threonine-protein kinase 3 (Homo sapiens), sequence (Q13188 whole entry): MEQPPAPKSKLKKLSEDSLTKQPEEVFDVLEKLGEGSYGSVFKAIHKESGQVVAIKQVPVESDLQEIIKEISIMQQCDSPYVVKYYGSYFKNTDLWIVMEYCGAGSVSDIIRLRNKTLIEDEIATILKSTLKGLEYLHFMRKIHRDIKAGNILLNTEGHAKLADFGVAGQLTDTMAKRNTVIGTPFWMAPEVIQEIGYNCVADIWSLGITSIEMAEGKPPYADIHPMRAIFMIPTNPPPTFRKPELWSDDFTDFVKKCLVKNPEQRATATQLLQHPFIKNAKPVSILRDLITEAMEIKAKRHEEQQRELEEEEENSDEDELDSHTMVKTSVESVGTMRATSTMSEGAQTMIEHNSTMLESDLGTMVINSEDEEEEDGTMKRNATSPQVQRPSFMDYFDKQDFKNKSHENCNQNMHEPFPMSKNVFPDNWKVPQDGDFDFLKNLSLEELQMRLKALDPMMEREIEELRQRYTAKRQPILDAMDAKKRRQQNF
# Macrophage colony-stimulating factor 1 receptor (Homo sapiens), sequence (P07333 whole entry, the tested form may be a part): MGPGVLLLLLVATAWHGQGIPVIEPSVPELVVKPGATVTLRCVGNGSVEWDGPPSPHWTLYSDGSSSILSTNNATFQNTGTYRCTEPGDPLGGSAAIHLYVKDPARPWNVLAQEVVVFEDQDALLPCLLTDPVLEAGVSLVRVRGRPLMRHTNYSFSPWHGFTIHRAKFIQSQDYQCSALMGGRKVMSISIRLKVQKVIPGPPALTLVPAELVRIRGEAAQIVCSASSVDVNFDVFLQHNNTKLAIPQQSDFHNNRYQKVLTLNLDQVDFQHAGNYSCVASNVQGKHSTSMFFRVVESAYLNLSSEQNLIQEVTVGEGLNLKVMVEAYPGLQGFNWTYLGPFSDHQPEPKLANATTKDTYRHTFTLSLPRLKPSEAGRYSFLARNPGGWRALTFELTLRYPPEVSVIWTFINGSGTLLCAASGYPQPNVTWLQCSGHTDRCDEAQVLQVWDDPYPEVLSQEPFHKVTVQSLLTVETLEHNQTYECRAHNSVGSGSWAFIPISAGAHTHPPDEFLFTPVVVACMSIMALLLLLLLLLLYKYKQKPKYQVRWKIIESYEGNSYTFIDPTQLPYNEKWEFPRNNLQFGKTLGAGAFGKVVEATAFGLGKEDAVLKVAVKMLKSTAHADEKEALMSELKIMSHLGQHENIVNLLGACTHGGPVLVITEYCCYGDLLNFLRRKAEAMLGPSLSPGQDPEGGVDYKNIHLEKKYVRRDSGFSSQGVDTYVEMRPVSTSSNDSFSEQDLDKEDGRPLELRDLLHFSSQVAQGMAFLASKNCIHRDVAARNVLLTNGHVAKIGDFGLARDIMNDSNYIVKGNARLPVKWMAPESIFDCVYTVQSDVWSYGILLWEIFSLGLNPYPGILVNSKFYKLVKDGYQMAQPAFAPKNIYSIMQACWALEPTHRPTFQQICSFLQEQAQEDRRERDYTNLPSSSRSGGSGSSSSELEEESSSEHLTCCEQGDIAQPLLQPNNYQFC
# Inhibitor of nuclear factor kappa-B kinase subunit epsilon (Homo sapiens), sequence (Q14164 whole entry): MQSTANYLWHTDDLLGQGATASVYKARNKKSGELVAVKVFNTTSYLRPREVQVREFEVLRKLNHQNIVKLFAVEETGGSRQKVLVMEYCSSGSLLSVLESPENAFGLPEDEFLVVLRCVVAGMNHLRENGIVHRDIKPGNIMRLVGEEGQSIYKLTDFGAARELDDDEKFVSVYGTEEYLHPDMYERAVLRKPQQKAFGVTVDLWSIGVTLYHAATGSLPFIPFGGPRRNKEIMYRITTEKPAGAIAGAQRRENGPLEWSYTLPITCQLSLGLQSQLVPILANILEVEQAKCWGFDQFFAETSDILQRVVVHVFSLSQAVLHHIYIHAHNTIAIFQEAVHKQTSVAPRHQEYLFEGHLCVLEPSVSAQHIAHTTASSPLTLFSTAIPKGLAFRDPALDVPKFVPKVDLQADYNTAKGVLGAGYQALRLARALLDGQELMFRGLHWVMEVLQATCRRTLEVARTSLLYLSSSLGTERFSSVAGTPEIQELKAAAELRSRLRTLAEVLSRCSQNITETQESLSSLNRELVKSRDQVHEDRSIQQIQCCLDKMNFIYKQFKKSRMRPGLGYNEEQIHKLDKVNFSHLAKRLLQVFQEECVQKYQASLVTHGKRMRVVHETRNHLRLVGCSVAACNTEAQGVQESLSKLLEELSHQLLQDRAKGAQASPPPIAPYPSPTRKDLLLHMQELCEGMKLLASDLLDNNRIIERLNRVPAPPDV
# Serine/threonine-protein kinase 26 (Homo sapiens), sequence (Q9P289 2-416 limits assumed): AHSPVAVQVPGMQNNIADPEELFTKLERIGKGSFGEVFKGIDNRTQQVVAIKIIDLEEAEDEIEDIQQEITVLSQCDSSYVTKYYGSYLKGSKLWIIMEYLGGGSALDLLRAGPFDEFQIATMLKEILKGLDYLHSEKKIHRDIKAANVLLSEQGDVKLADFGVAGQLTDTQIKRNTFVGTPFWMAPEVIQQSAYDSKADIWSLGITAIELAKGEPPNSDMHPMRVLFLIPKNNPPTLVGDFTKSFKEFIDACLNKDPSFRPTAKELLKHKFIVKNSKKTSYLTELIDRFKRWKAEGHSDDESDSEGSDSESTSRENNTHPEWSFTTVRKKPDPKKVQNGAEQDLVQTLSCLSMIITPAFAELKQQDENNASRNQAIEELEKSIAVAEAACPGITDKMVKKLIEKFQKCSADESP
# Rho-associated protein kinase 1 (Homo sapiens), sequence (Q13464 2-1354 limits assumed): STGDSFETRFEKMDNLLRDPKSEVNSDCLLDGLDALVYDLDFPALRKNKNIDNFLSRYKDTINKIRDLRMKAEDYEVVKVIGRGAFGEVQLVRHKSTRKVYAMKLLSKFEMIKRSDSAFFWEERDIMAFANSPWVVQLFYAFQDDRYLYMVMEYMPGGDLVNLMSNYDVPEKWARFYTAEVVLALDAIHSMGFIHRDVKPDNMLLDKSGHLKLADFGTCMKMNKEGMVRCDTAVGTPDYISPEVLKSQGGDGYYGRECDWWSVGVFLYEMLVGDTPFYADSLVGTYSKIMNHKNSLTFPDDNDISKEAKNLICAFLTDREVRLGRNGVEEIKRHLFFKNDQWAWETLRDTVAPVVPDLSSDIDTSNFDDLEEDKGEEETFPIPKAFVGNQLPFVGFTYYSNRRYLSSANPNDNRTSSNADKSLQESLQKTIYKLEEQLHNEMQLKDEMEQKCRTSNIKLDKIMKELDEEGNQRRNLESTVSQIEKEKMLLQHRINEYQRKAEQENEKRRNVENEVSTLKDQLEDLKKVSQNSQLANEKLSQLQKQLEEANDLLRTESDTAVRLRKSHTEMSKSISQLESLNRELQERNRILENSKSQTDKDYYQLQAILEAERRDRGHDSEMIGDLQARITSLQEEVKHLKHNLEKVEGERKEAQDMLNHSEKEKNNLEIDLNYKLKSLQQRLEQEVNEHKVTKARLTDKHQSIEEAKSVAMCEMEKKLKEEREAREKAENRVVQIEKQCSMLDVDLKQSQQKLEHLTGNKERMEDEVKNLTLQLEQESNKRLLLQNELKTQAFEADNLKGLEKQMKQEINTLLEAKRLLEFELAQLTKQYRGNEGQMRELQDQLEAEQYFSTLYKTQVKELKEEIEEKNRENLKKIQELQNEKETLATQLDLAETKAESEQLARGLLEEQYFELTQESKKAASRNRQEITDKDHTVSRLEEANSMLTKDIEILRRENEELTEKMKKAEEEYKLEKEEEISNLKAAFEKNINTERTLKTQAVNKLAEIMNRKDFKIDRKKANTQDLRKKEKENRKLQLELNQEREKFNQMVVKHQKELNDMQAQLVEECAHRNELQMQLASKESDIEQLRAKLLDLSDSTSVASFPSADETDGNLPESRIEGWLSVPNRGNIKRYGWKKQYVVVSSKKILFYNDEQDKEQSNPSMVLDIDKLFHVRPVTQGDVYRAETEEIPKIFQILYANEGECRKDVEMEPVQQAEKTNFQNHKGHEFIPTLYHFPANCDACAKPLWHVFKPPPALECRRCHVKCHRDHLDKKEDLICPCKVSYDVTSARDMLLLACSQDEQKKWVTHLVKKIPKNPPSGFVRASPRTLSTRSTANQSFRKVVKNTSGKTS
# Serine/threonine-protein kinase 32C (Homo sapiens), sequence (Q86UX6 whole entry): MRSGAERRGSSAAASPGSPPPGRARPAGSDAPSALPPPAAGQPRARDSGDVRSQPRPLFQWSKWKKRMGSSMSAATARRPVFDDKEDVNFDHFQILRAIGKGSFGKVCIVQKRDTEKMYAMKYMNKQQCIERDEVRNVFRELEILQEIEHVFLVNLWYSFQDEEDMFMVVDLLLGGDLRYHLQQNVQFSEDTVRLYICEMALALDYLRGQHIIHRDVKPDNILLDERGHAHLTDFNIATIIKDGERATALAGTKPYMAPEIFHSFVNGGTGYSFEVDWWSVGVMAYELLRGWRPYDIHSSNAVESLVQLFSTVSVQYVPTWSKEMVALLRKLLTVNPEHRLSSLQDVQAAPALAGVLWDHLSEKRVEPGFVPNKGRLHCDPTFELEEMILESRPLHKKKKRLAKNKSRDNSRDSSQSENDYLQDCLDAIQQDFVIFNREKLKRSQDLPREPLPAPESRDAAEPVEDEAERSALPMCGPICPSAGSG
compound,measurement,setting,value
CN(C)C(=O)c1cc2cnc(Nc3ccc(NC(=O)CCCCCCCN=C=S)cc3)nc2n1C1CCCC1,inhibition,[1],6%
same,inhibition,[2],11%
same,inhibition,[3],1%
same,inhibition,[4],43%
same,inhibition,[5],17%
same,inhibition,[6],-4%
same,Activity,[7],Active
same,inhibition,[8],-1%
same,inhibition,[9],27%
same,inhibition,[10],19%
same,IC50,[11],3040 nM
same,inhibition,[12],11%
same,inhibition,[13],11%
same,inhibition,[14],81%
same,inhibition,[15],68%
same,inhibition,[16],5%
same,inhibition,[17],12%
same,inhibition,[18],-3%
same,inhibition,[19],11%
same,inhibition,[20],Active
same,IC50,[21],148 nM
